Data published in ChEMBL document CHEMBL2062385, “Bone-targeting glycol and NSAIDS ester prodrugs of rhein: synthesis, hydroxyapatite affinity, stability, anti-inflammatory, ulcerogenicity index and pharmacokinetics studies” (Eur J Med Chem, 2012).
The source made the active and inactive calls. The rule behind the calls is not given here.

Key:
Mus musculus [1] = assay: Antiinflammatory activity in Kunming mouse assessed as inhibition of xylene-induced auricle tumefaction at 0.2 mmol/kg, po qd administered prior to challenge for 5 days measured 30 mins post challenge; assay type: functional
Summary of the method: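 Male Kunming mice (18-22 g), ten per group, dosed once daily for 5 days at 0.2 mmol/kg; controls got 0.9% NaCl. A 7 mm filter soaked in xylene was held on the right ear for 30 s, 1 h after the last dose. Mice were killed 30 min later and 7 mm ear punches taken. Inhibition = (1 − a/b)×100%, from tumefaction degree of control and test groups.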

Mus musculus [2] = assay: Ulcerogenic activity in Kunming mouse assessed as ulcer index at 1 mmol/kg, po measured after 4 hrs; assay type: toxicity, organism-based; settings: in vivo
Summary of the method: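 Kunming mice of either sex (18-22 g), ten per group, fasted from food and water for 24 h. Then given 1.0 mmol/kg orally as a suspension in 1% methylcellulose. Killed at 4 h; stomachs fixed 30 min in 10% formaldehyde, opened along the greater curvature and ulcers measured under a magnifier. Ulcer index = summed lesion length (mm) per stomach averaged over 10 animals.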

[3] = Prodrug conversion at pH 7.4 assessed as hydrolysis up to 24 hrs by HPLC analysis; assay type: physicochemical; settings: buffer, pH 7.4, 24 h
Summary of the method: (§1)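 Prodrugs held at 37 °C for up to 24 h in phosphate-buffered saline adjusted to pH 1.2 or pH 7.4. Samples taken at set intervals. Released parent drugs quantified by C18 HPLC with methanol/0.1% H3PO4 90:10 (pH 2.3), 25 °C, 1.0 mL/min, 254 nm. Run in triplicate.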

[4] = Prodrug conversion at pH 1.2 assessed as hydrolysis up to 24 hrs by HPLC analysis; assay type: physicochemical; settings: buffer, pH 1.2, 24 h; summary of the method: as §1
Hydroxyapatite = assay: Binding affinity to bone mineral hydroxyapatite after 30 mins by RP-HPLC analysis
Summary of the method: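 Each compound (10 mL, 0.1 mmol/L in water) stirred vigorously with 20, 40 or 80 mg hydroxyapatite for 30 min. Then analysed by HPLC on C18 with methanol/0.1% H3PO4 90:10 (pH 2.3), 25 °C, 1.0 mL/min, 254 nm detection. n = 3.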

[5] = AUC (0 to 9 hrs) in Sprague-Dawley rat at 5.26 mg/kg, po; assay type: ADME, organism-based; set-up: time < 9 hr, dose 5.26 mg/kg, route oral; settings: plasma
Summary of the method: (§2)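 SD rats of either sex (200 ± 20 g), six per group, dosed by gastric intubation after recovery from anesthesia. Arterial blood (~0.5 mL) drawn predose and at 0.17, 0.33, 0.5, 0.75, 1, 1.5, 2, 2.5, 3, 4, 5, 7 and 9 h. Plasma separated at once by centrifugation. Rhein in plasma measured by HPLC with diode-array detection.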

[6] = Cmax in Sprague-Dawley rat at 5.26 mg/kg, po; assay type: ADME, organism-based; set-up: dose 5.26 mg/kg, route oral; settings: in vivo; summary of the method: as §2
[7] = Tmax in Sprague-Dawley rat at 5.26 mg/kg, po; assay type: ADME, organism-based; set-up: dose 5.26 mg/kg, route oral; settings: in vivo; summary of the method: as §2
Rattus norvegicus [8] = assay: MRT (0 to infinity) in Sprague-Dawley rat assessed as rhein at 10 mg/kg, po; assay type: ADME, organism-based; set-up: dose 10 mg/kg, route oral; settings: in vivo; summary of the method: as §2
[9] = Half life in Sprague-Dawley rat at 5.26 mg/kg, po; assay type: ADME, organism-based; set-up: dose 5.26 mg/kg, route oral; settings: in vivo; summary of the method: as §2
Rattus norvegicus [10] = assay: MRT (0 to 9 hrs) in Sprague-Dawley rat assessed as rhein at 10 mg/kg, po; assay type: ADME, organism-based; set-up: dose 10 mg/kg, route oral; settings: in vivo; summary of the method: as §2
Rattus norvegicus [11] = assay: AUC (0 to infinity) in Sprague-Dawley rat assessed as rhein at 10 mg/kg, po; assay type: ADME, organism-based, Plasma; set-up: time infinity, dose 10 mg/kg, route oral; settings: in vivo; summary of the method: as §2
Rattus norvegicus [12] = assay: AUC (0 to 9 hrs) in Sprague-Dawley rat assessed as rhein at 10 mg/kg, po; assay type: ADME, organism-based, Plasma; set-up: time < 9 hr, dose 10 mg/kg, route oral; settings: in vivo; summary of the method: as §2
Rattus norvegicus [13] = assay: Cmax in Sprague-Dawley rat assessed as rhein at 10 mg/kg, po; assay type: ADME, organism-based; set-up: dose 10 mg/kg, route oral; settings: in vivo; summary of the method: as §2
Rattus norvegicus [14] = assay: Tmax in Sprague-Dawley rat assessed as rhein at 10 mg/kg, po; assay type: ADME, organism-based; set-up: dose 10 mg/kg, route oral; settings: in vivo; summary of the method: as §2
Rattus norvegicus [15] = assay: Half life in Sprague-Dawley rat assessed as rhein at 10 mg/kg, po; assay type: ADME, organism-based; set-up: dose 10 mg/kg, route oral; settings: in vivo; summary of the method: as §2
[16] = AUC (0 to infinity) in Sprague-Dawley rat at 5.26 mg/kg, po; assay type: ADME, organism-based; set-up: time infinity, dose 5.26 mg/kg, route oral; settings: plasma; summary of the method: as §2
[17] = MRT (0 to 9 hrs) in Sprague-Dawley rat at 5.26 mg/kg, po; assay type: ADME, organism-based; set-up: dose 5.26 mg/kg, route oral; settings: in vivo; summary of the method: as §2
[18] = MRT (0 to infinity) in Sprague-Dawley rat at 5.26 mg/kg, po; assay type: ADME, organism-based; set-up: dose 5.26 mg/kg, route oral; settings: in vivo; summary of the method: as §2
[19] = Tmax in Sprague-Dawley rat at 10 mg/kg, po; assay type: ADME, organism-based; set-up: dose 10 mg/kg, route oral; settings: in vivo; summary of the method: as §2
[20] = Half life in Sprague-Dawley rat at 10 mg/kg, po; assay type: ADME, organism-based; set-up: dose 10 mg/kg, route oral; settings: in vivo; summary of the method: as §2
[21] = MRT (0 to infinity) in Sprague-Dawley rat at 10 mg/kg, po; assay type: ADME, organism-based; set-up: dose 10 mg/kg, route oral; settings: in vivo; summary of the method: as §2
[22] = MRT (0 to 9 hrs) in Sprague-Dawley rat at 10 mg/kg, po; assay type: ADME, organism-based; set-up: dose 10 mg/kg, route oral; settings: in vivo; summary of the method: as §2
[23] = AUC (0 to infinity) in Sprague-Dawley rat at 10 mg/kg, po; assay type: ADME, organism-based; set-up: time infinity, dose 10 mg/kg, route oral; settings: plasma; summary of the method: as §2
[24] = AUC (0 to 9 hrs) in Sprague-Dawley rat at 10 mg/kg, po; assay type: ADME, organism-based; set-up: time < 9 hr, dose 10 mg/kg, route oral; settings: plasma; summary of the method: as §2
[25] = Cmax in Sprague-Dawley rat at 10 mg/kg, po; assay type: ADME, organism-based; set-up: dose 10 mg/kg, route oral; settings: in vivo; summary of the method: as §2

Drug metabolism [3] | Drug metabolism [4] | Activity (Hydroxyapatite) | Structure (SMILES) | inhibition in vivo at 200 µmol/kg (Mus musculus [1]) [%] | further results
Active | Active | Active | CC(C)Cc1ccc(C(C)C(=O)OCCOCCOC(=O)c2cc(O)c3c(c2)C(=O)c2cccc(O)c2C3=O)cc1 (stereo not given) | 32.7 | UI (Mus musculus [2]): 5.8
Active | – | inactive | CC(C)Cc1ccc(C(C)C(=O)O)cc1 (stereo not given) [IBUPROFEN] | 32 | UI (Mus musculus [2]): 8.3
Active | Active | Active | O=C(OCCO)c1cc(O)c2c(c1)C(=O)c1cccc(O)c1C2=O | 13.9 | –
Active | Active | Active | CC(=O)Oc1cccc2c1C(=O)c1c(OC(C)=O)cc(C(=O)OCCOCCOCCOC(=O)C(C)c3ccc(CC(C)C)cc3)cc1C2=O (stereo not given) | 29.3 | –
Active | Active | Active | CC(=O)Oc1cccc2c1C(=O)c1c(OC(C)=O)cc(C(=O)OCCOCCO)cc1C2=O | 15 | –
– | – | – | O=C(O)Cc1ccccc1Nc1c(Cl)cccc1Cl [DICLOFENAC] | 41.9 | –
Active | Active | Active | CC(C)Cc1ccc(C(C)C(=O)OCCOC(=O)c2cc(O)c3c(c2)C(=O)c2cccc(O)c2C3=O)cc1 (stereo not given) | 41.2 | UI (Mus musculus [2]): 5.8
Active | Active | Active | O=C(OCCOCCO)c1cc(O)c2c(c1)C(=O)c1cccc(O)c1C2=O | 17.2 | –
Active | Active | Active | CC(=O)Oc1cccc2c1C(=O)c1c(OC(C)=O)cc(C(=O)OCCO)cc1C2=O | 16 | –
Active | Active | Active | COc1ccc2cc(C(C)C(=O)OCCOC(=O)c3cc(OC(C)=O)c4c(c3)C(=O)c3cccc(OC(C)=O)c3C4=O)ccc2c1 (stereo not given) | 24.4 | –
Active | Active | Active | CC(=O)Oc1cccc2c1C(=O)c1c(OC(C)=O)cc(C(=O)OCCOCCOCCO)cc1C2=O | 19.5 | –
– | Active | Active | O=C(O)c1cc(O)c2c(c1)C(=O)c1cccc(O)c1C2=O [RHEIN] | – | AUC(0-t) at 9 h [5]: 1170 ng·h/mL; Cmax [6]: 432 ng/mL; Tmax [7]: 2.04 h; MRT (Rattus norvegicus [8]): 5.699 h; half-life [9]: 1.24 h; MRT (Rattus norvegicus [10]): 4.291 h; AUC (Rattus norvegicus [11]): 1394 ng·h/mL; AUC (Rattus norvegicus [12]): 1178 ng·h/mL; Cmax (Rattus norvegicus [13]): 291 ng/mL; Tmax (Rattus norvegicus [14]): 2.917 h; t1/2 (Rattus norvegicus [15]): 2.771 h; AUC(0-inf) [16]: 1380 ng·h/mL; MRT last [17]: 2.92 h; MRT inf [18]: 3.78 h
Active | Active | Active | CC(=O)Oc1cccc2c1C(=O)c1c(OC(C)=O)cc(C(=O)OCCOC(=O)Cc3ccccc3Nc3c(Cl)cccc3Cl)cc1C2=O | 44 | –
Active | Active | Active | O=C(Cc1ccccc1Nc1c(Cl)cccc1Cl)OCCOC(=O)c1cc(O)c2c(c1)C(=O)c1cccc(O)c1C2=O | 43.9 | –
Active | Active | Active | CC(=O)Oc1ccccc1C(=O)OCCOC(=O)c1cc(O)c2c(c1)C(=O)c1cccc(O)c1C2=O | 19.6 | –
Active | Active | Active | CC(=O)Oc1cccc2c1C(=O)c1c(OC(C)=O)cc(C(=O)OCCOC(=O)C(C)c3ccc(CC(C)C)cc3)cc1C2=O (stereo not given) | 35.2 | –
Active | Active | Active | CC(C)Cc1ccc(C(C)C(=O)OCCOCCOCCOC(=O)c2cc(O)c3c(c2)C(=O)c2cccc(O)c2C3=O)cc1 (stereo not given) | 33.9 | UI (Mus musculus [2]): 5.8
Active | Active | Active | CC(=O)Oc1cccc2c1C(=O)c1c(OC(C)=O)cc(C(=O)OCCOCCOC(=O)C(C)c3ccc(CC(C)C)cc3)cc1C2=O (stereo not given) | 33 | –
Active | Active | Active | COc1ccc2c(c1)c(CC(=O)OCCOC(=O)c1cc(OC(C)=O)c3c(c1)C(=O)c1cccc(OC(C)=O)c1C3=O)c(C)n2C(=O)c1ccc(Cl)cc1 | 23.4 | –
– | – | Active | CC(=O)Oc1cccc2c1C(=O)c1c(OC(C)=O)cc(C(=O)O)cc1C2=O [DIACEREIN] | 29.2 | –
Active | Active | Active | CC(=O)Oc1ccccc1C(=O)OCCOC(=O)c1cc(OC(C)=O)c2c(c1)C(=O)c1cccc(OC(C)=O)c1C2=O | 19.9 | –
Active | Active | Active | COc1ccc2cc(C(C)C(=O)OCCOC(=O)c3cc(O)c4c(c3)C(=O)c3cccc(O)c3C4=O)ccc2c1 (stereo not given) | 23.9 | Tmax [19]: 1.75 h; half-life [20]: 2.19 h; UI (Mus musculus [2]): 5.8; MRT inf [21]: 4.23 h; MRT last [22]: 3.46 h; AUC(0-inf) [23]: 4860 ng·h/mL; AUC(0-t) at 9 h [24]: 4420 ng·h/mL; Cmax [25]: 1090 ng/mL
Active | Active | Active | O=C(OCCOCCOCCO)c1cc(O)c2c(c1)C(=O)c1cccc(O)c1C2=O | 17.4 | –
